Article PMC6226330 (ACS Infectious Diseases, 2018)
Like-named read-outs stand apart in the source and are kept apart here. Values belong to the compound of their own block, whether it stands above or below them.

Experiments:
[1] = test system: S. aureus; test: Compartment PK model of dynamic 2-[18F]F-PABA PET data; assay type: in vivo, rat; conditions: after 2 h, simulation with compartment PK model
Summary of the method: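 Dynamic PET data came from blood and the infected right triceps of S. aureus-infected rats. Specific and nonspecific activities at the sites were then simulated.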

[2] = test system: S. aureus; test: In vitro uptake of 2-[18F]F-PABA by S. aureus; assay type: cell-based
Summary of the method: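 Cells were incubated with 10 kBq/mL 2-[18F]F-PABA at 37 °C with rapid agitation, with graded PABA concentrations for blocking. Cells were then pelleted, washed three times in PBS, and gamma-counted. At least six replicates were run per point. Data were expressed as percentage or normalized to total protein (Bradford).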

[3] = test system: J774 murine macrophages; test: In vitro uptake of 2-[18F]F-PABA by mammalian cells; assay type: cell-based
Summary of the method: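 J774.1 murine macrophages were cultured in RPMI GlutaMAX with 10% heat-inactivated FBS at 37 °C, 5% CO2. Tracer accumulation was gamma-counted in parallel with bacterial strains. At least six replicates were run. Values were expressed as percentage or normalized to total protein (Bradford).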

[4] = test system: MSSA and MRSA; assay type: in vivo, rat
Summary of the method: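 Female Sprague-Dawley rats (10 weeks) received 50 μL S. aureus Newman (MSSA) in the right triceps and MRSA ATCC BAA1762 in the left triceps, each at 8 log10 CFU. Oxacillin began 2–4 h after infection: 4 subcutaneous 200 mg/kg doses over 20 h. Tracer was 22.2–44.4 MBq in saline by tail-vein catheter under anesthesia. PET/CT was done 2–4 h after the last dose.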

[5] = test system: S. aureus (Newman); test: Mouse S. aureus thigh infection model, PET and ex vivo biodistribution; assay type: in vivo
[6] = test system: S. aureus; assay type: in vivo, rat; conditions: tracer containing 2 mg 19F-PABA, two hours after injection, ex vivo
Summary of the method: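 Rats carried live S. aureus Newman in the right triceps and heat-killed bacteria in BHI in the left triceps (sterile inflammation). They received 29.6–37 MBq tracer spiked with 2 mg 19F-PABA via the tail vein. At 2 h animals were sacrificed. Organ radioactivity was gamma-counted and bacterial load determined by plating and CFU enumeration.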

[7] = test system: S. aureus (Newman); test: Rat triceps infection versus sterile inflammation model, PET/CT and ex vivo; assay type: in vivo; conditions: for infected triceps to inflamed triceps ratio: PET; for PET signal at infection site versus sterile inflammation: [18F]FDG PET, 60–80 min postinjection, P = 0.2, n = 4
Summary of the method: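 Rats received live S. aureus Newman (50 μL) in the right triceps and heat-killed bacteria in BHI (50 μL) in the left. After 20–24 h, tracer was given IV and dynamic PET/CT run up to 120 min. Uptake was %ID/cc, with blood taken from the left ventricle (n = 7, mean ± SEM). Ex vivo gamma counting gave %ID/g (n = 6). Groups were compared by two-tailed Mann-Whitney U test.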

[8] = test system: MRSA; test: Bacterial burden ex vivo; assay type: in vivo, rat; conditions: four doses of 200 mg/kg subcutaneously over 20 h; untreated 9.0 ± 0.2
[9] = test system: MSSA; test: Bacterial burden ex vivo; assay type: in vivo, rat; conditions: four doses of 200 mg/kg subcutaneously over 20 h; untreated 8.4 ± 0.1
[10] = group not treated with oxacillin
[11] = oxacillin-treated, four doses of 200 mg/kg

share of total activity at site of infection from specific accumulation [1]: ~60% | PET signal in left triceps (MRSA infection) [4, 10]: 0.096 ± 0.039 %ID/cc | PET signal in right triceps (MSSA infection) [4, 10]: 0.087 ± 0.041 %ID/cc | PET signal in left triceps (MRSA infection) [4, 11]: 0.079 ± 0.036 %ID/cc | PET signal in right triceps (MSSA infection) [4, 11]: 0.025 ± 0.015 %ID/cc | ratio of 2-[18F]F-PABA in infected triceps compared to inflamed muscle [6]: 9.38 ± 2.43 | infected triceps to inflamed triceps ratio ([7]; 60 min): 5.52 | infected triceps to inflamed triceps ratio ([7]; 120 min): 7.95 | infected triceps to inflamed triceps ratio ([7]; after 10 min): ~2 fold | signal in infected triceps compared to inflamed muscle ([7]; post-mortem ex vivo analysis, %ID/g): 4.30 ± 0.82
SMILES: Nc1ccc(C(=O)O)c([18F])c1 [2-[^18F]F-PABA, 2-[^18F]fluoro-p-aminobenzoic acid]
accumulation in viable versus heat-killed bacteria ([2]; S. aureus ATCC 29213): rapidly accumulated in viable cells but not in heat-killed bacteria | accumulation in clinical strains ([2]; four MSSA and six MRSA clinical strains): accumulates in all the clinical strains tested | accumulation in mammalian cells [3]: not in mammalian cells | tracer level in infected versus uninfected thighs ([5]; mouse thigh infection): significantly higher levels of tracer were found in the infected thighs than in uninfected thighs | elimination ([5]; mouse, PET and ex vivo tissue analysis): rapidly eliminated mainly through renal clearance

PET signal at infection site versus sterile inflammation [7]: not significantly different | PET signal at infection site versus sterile inflammation ([7]; listed as [^18F]F-FDG): no difference
SMILES: OC[C@H]1OC(O)[C@H]([18F])[C@@H](O)[C@@H]1O (stereo partly shown) [[^18F]FDG, [^18F]fluorodeoxyglucose, reference compound]

SMILES: Cc1onc(-c2ccccc2)c1C(=O)N[C@@H]1C(=O)N2[C@@H]1SC(C)(C)[C@@H]2C(=O)O [oxacillin]
bacterial burden in left triceps (MRSA infection) [8]: 8.2 ± 0.3 log10 CFU/g | bacterial burden in right triceps (MSSA infection) [9]: 6.4 ± 0.4 log10 CFU/g
